Laboratory results as given in ChEMBL document CHEMBL1649255, “Impact of novel human immunodeficiency virus type 1 reverse transcriptase mutations P119S and T165A on 4'-ethynylthymidine analog resistance profile” (Antimicrob Agents Chemother, 2009).

Legend:
[1] = test system: Cc1cn([C@H]2C[C@H](O)[C@@H](COP(=O)(O)OP(=O)(O)OP(=O)(O)O)O2)c(=O)[nH]c1=O; test: Activity of HIV1 Reverse transcriptase P119S/T165A/M184V mutant; conditions: Human immunodeficiency virus 1
[2] = test system: Cc1cn([C@H]2C[C@H](O)[C@@H](COP(=O)(O)OP(=O)(O)OP(=O)(O)O)O2)c(=O)[nH]c1=O; test: Ratio of Kcat to Km for HIV1 Reverse transcriptase P119S/T165A/M184V mutant; conditions: Human immunodeficiency virus 1
[3] = test system: Cc1cn([C@H]2C[C@H](O)[C@@H](COP(=O)(O)OP(=O)(O)OP(=O)(O)O)O2)c(=O)[nH]c1=O; test: Activity of HIV1 Reverse transcriptase M184V mutant; conditions: Human immunodeficiency virus 1
[4] = test system: Cc1cn([C@H]2C[C@H](O)[C@@H](COP(=O)(O)OP(=O)(O)OP(=O)(O)O)O2)c(=O)[nH]c1=O; test: Ratio of Kcat to Km for HIV1 Reverse transcriptase M184V mutant; conditions: Human immunodeficiency virus 1
[5] = biological target: Human immunodeficiency virus type 1 reverse transcriptase (Human immunodeficiency virus 1, UniProt Q72547); test: Inhibition of wild-type HIV1 Reverse transcriptase
Outline: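 Same steady-state dTTP incorporation reaction: 250 nM DNA 23-mer/RNA 36-mer primer/template, 2.5 nM RT, Tris-HCl pH 8.0/NaCl/MgCl2/DTT/BSA buffer, 37°C. The analog triphosphate inhibitor was added at various concentrations. Apparent dTTP Km was measured at each inhibitor level to derive Ki, and Ki/Km(dTTP) was used as an inhibition-efficiency index.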

[6] = biological target: Human immunodeficiency virus type 1 reverse transcriptase (Human immunodeficiency virus 1, UniProt Q72547, P119S); test: Inhibition of HIV1 Reverse transcriptase P119S mutant
Outline: (§1)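 Steady-state inhibition of dTTP incorporation used 2.5 nM wild-type or mutant RT and 250 nM DNA/RNA 23-mer/36-mer primer/template. Apparent dTTP Km was measured across varied 4′-Ed4TTP or d4TTP to give Ki. Ki/Km(dTTP) served as the inhibition index.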

[7] = biological target: Human immunodeficiency virus type 1 reverse transcriptase (Human immunodeficiency virus 1, UniProt Q72547, T165A); test: Inhibition of HIV1 Reverse transcriptase T165A mutant; outline: as §1
[8] = biological target: Human immunodeficiency virus type 1 reverse transcriptase (Human immunodeficiency virus 1, UniProt Q72547, M184V); test: Inhibition of HIV1 Reverse transcriptase M184V mutant; outline: as §1
[9] = biological target: Human immunodeficiency virus type 1 reverse transcriptase (Human immunodeficiency virus 1, UniProt Q72547, P119S/T165A); test: Inhibition of HIV1 Reverse transcriptase P119S/T165A mutant; outline: as §1
[10] = biological target: Human immunodeficiency virus type 1 reverse transcriptase (Human immunodeficiency virus 1, UniProt Q72547, M184V/P119S); test: Inhibition of HIV1 Reverse transcriptase P119S/M184V mutant; outline: as §1
[11] = biological target: Human immunodeficiency virus type 1 reverse transcriptase (Human immunodeficiency virus 1, UniProt Q72547, M184V/T165A); test: Inhibition of HIV1 Reverse transcriptase T165A/M184V mutant; outline: as §1
[12] = biological target: Human immunodeficiency virus type 1 reverse transcriptase (Human immunodeficiency virus 1, UniProt Q72547, M184V/P119S/T165A); test: Inhibition of HIV1 Reverse transcriptase P119S/T165A/M184V mutant; outline: as §1
[13] = biological target: Human immunodeficiency virus type 1 reverse transcriptase (Human immunodeficiency virus 1) (UniProt Q72547); test: Ratio of Ki to Km for wild-type HIV1 Reverse transcriptase; outline: as §1
[14] = test system: Human immunodeficiency virus type 1 reverse transcriptase (Human immunodeficiency virus 1), Q72547 [P119S]; test: Ratio of Ki to Km for HIV1 Reverse transcriptase P119S mutant; outline: as §1
[15] = test system: Human immunodeficiency virus type 1 reverse transcriptase (Human immunodeficiency virus 1), Q72547 [T165A]; test: Ratio of Ki to Km for HIV1 Reverse transcriptase T165A mutant; outline: as §1
[16] = test system: Human immunodeficiency virus type 1 reverse transcriptase (Human immunodeficiency virus 1), Q72547 [M184V]; test: Ratio of Ki to Km for HIV1 Reverse transcriptase M184V mutant; outline: as §1
[17] = test system: Human immunodeficiency virus type 1 reverse transcriptase (Human immunodeficiency virus 1), Q72547 [P119S,T165A]; test: Ratio of Ki to Km for HIV1 Reverse transcriptase P119S/T165A mutant; outline: as §1
[18] = test system: Human immunodeficiency virus type 1 reverse transcriptase (Human immunodeficiency virus 1), Q72547 [P119S,M184V]; test: Ratio of Ki to Km for HIV1 Reverse transcriptase P119S/M184V mutant; outline: as §1
[19] = test system: Human immunodeficiency virus type 1 reverse transcriptase (Human immunodeficiency virus 1), Q72547 [T165A,M184V]; test: Ratio of Ki to Km for HIV1 Reverse transcriptase T165A/M184V mutant; outline: as §1
[20] = test system: Human immunodeficiency virus type 1 reverse transcriptase (Human immunodeficiency virus 1), Q72547 [P119S,T165A,M184V]; test: Ratio of Ki to Km for HIV1 Reverse transcriptase P119S/T165A/M184V mutant; outline: as §1
[21] = test system: Cc1cn([C@H]2C[C@H](O)[C@@H](COP(=O)(O)OP(=O)(O)OP(=O)(O)O)O2)c(=O)[nH]c1=O; test: Activity of HIV1 Reverse transcriptase T165A mutant; conditions: Human immunodeficiency virus 1
[22] = test system: Cc1cn([C@H]2C[C@H](O)[C@@H](COP(=O)(O)OP(=O)(O)OP(=O)(O)O)O2)c(=O)[nH]c1=O; test: Ratio of Kcat to Km for HIV1 Reverse transcriptase T165A mutant; conditions: Human immunodeficiency virus 1
[23] = test system: Human immunodeficiency virus 1; test: Antiviral activity against wild-type HIV1 pNL4-3 infected in TZM-bl cells by luciferase assay; type: functional, organism-based; conditions: Human immunodeficiency virus 1, pNL4-3, TZM-bl
Outline: (§2)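 TZM-bl cells (LTR-driven luciferase reporter) at 5 × 10^4 per well in RPMI 1640 with 10% dialyzed FBS. They were preincubated 16 h at 37°C with a range of 4′-Ed4T, d4T, 3TC or AZT, then infected with NL4-3-derived clones at MOI 0.01. After 72 h, lysates were read for luciferase, with uninfected background subtracted. EC50 is from % of no-drug signal, reported as mean ± SD of three experiments.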

[24] = test system: Human immunodeficiency virus 1; test: Antiviral activity against HIV1 pNL4-3 harboring Reverse transcriptase P119S mutant gene infected in TZM-bl cells after 72 hrs by luciferase assay; type: functional, organism-based; conditions: Human immunodeficiency virus 1, pNL4-3, TZM-bl; outline: as §2
[25] = test system: Human immunodeficiency virus 1; test: Antiviral activity against HIV1 pNL4-3 harboring Reverse transcriptase T165A mutant gene infected in TZM-bl cells after 72 hrs by luciferase assay; type: functional, organism-based; conditions: Human immunodeficiency virus 1, pNL4-3, TZM-bl; outline: as §2
[26] = test system: Human immunodeficiency virus 1; test: Antiviral activity against HIV1 pNL4-3 harboring Reverse transcriptase M184V mutant gene infected in TZM-bl cells after 72 hrs by luciferase assay; type: functional, organism-based; conditions: Human immunodeficiency virus 1, pNL4-3, TZM-bl; outline: as §2
[27] = test system: Human immunodeficiency virus 1; test: Antiviral activity against HIV1 pNL4-3 harboring Reverse transcriptase P119S/T165A mutant gene infected in TZM-bl cells after 72 hrs by luciferase assay; type: functional, organism-based; conditions: Human immunodeficiency virus 1, pNL4-3, TZM-bl; outline: as §2
[28] = test system: Human immunodeficiency virus 1; test: Antiviral activity against HIV1 pNL4-3 harboring Reverse transcriptase P119S/M184V mutant gene infected in TZM-bl cells after 72 hrs by luciferase assay; type: functional, organism-based; conditions: Human immunodeficiency virus 1, pNL4-3, TZM-bl; outline: as §2
[29] = test system: Human immunodeficiency virus 1; test: Antiviral activity against HIV1 pNL4-3 harboring Reverse transcriptase T165A/M184V mutant gene infected in TZM-bl cells after 72 hrs by luciferase assay; type: functional, organism-based; conditions: Human immunodeficiency virus 1, pNL4-3, TZM-bl; outline: as §2
[30] = test system: Human immunodeficiency virus 1; test: Antiviral activity against HIV1 pNL4-3 harboring Reverse transcriptase P119S/T165A/M184V mutant gene infected in TZM-bl cells after 72 hrs by luciferase assay; type: functional, organism-based; conditions: Human immunodeficiency virus 1, pNL4-3, TZM-bl; outline: as §2
[31] = test system: Human immunodeficiency virus 1; test: Antiviral activity against HIV1 pNL4-3 harboring chimeric pTKD infected in TZM-bl cells after 72 hrs by luciferase assay; type: functional, organism-based; conditions: Human immunodeficiency virus 1, pNL4-3, TZM-bl; outline: as §2

“Human immunodeficiency virus type 1 reverse transcriptase (Human immunodeficiency virus 1) (from UniProt Q72547) P119S,T165A,M184V” showed a Km [1] of 0.15 µM, a kcat [1] of 9 ×10⁻⁵ /s and a kcat/Km (10'-3/microM/s) [2] of 6.
“Human immunodeficiency virus type 1 reverse transcriptase (Human immunodeficiency virus 1) (from UniProt Q72547) M184V” showed a kcat [3] of 3.1 ×10⁻⁴ /s and a kcat/Km (10'-2/microM/s) [4] of 2.6.
`Cc1cn([C@H]2C=C[C@@H](COP(=O)(O)OP(=O)(O)OP(=O)(O)O)O2)c(=O)[nH]c1=O` [STAVUDINE TRIPHOSPHATE] was tested, and the Ki [5] was 0.63 µM, the Ki [6] was 0.64 µM and the Ki [7] was 0.21 µM. For the same compound, the Ki [8] was 0.79 µM, the Ki [9] was 0.37 µM and the Ki [10] was 0.48 µM. The Ki [11] was 0.3 µM, the Ki [12] was 1.05 µM and the Ki/Km [13] was 5.3. The Ki/Km [14] was 2.1, the Ki/Km [15] was 2.1 and the Ki/Km [16] was 6.6. The Ki/Km [17] was 5.3, the Ki/Km [18] was 2.7 and the Ki/Km [19] was 2.7. For the same compound, the Ki/Km [20] was 7.
Compound “Human immunodeficiency virus type 1 reverse transcriptase (Human immunodeficiency virus 1) (from UniProt Q72547) T165A” has a Km [21] of 0.1 µM, a kcat [21] of 2.7 ×10⁻⁵ /s and a kcat/Km (10'-2/microM/s) [22] of 2.7.
Work on `Nc1ccn([C@@H]2CS[C@H](CO)O2)c(=O)n1` [LAMIVUDINE] yielded an EC50 [23] of 0.65 µM, an EC50 [24] of 0.47 µM and an EC50 [25] of 1.08 µM. For the same compound, the EC50 [26] was > 60 µM, the EC50 [27] was 2.1 µM and the EC50 [28] was > 60 µM. For the same compound, the EC50 [29] was > 60 µM, the EC50 [30] was > 60 µM and the EC50 [31] was > 60 µM.
For `Cc1cn([C@H]2C=C[C@@H](CO)O2)c(=O)[nH]c1=O` [STAVUDINE], the EC50 [23] was 1.25 µM, the EC50 [24] was 1.44 µM and the EC50 [25] was 1.46 µM. It also gave an EC50 [26] of 1.4 µM, an EC50 [27] of 2.48 µM and an EC50 [28] of 1.55 µM. For the same compound, the EC50 [29] was 1.5 µM, the EC50 [30] was 1.28 µM and the EC50 [31] was 1 µM.
`C=C[C@@]1(CO)C=C[C@H](n2cc(C)c(=O)[nH]c2=O)O1` showed an EC50 [23] of 0.37 µM, an EC50 [24] of 0.51 µM and an EC50 [25] of 0.58 µM. For the same compound, the EC50 [26] was 0.98 µM, the EC50 [27] was 0.35 µM and the EC50 [28] was 1.38 µM. For the same compound, the EC50 [29] was 1.32 µM, the EC50 [30] was 1.96 µM and the EC50 [31] was 2.1 µM.
